Only some compounds are listed: those with a hit (about 3.5% of all), similar ones and a draw of the others.
Cneo AK release – Cryptococcus neoformans cell lysis inducers, primary screen, AK release luminescence, single concentration; C. neoformans lysis, adenylate kinase release luminescence, 4 h; normalised: neutral wells 0, clomiphene wells 100; lysis activity, % at 15 µM; actives 0.2% (n = 360,000); AID 651654, 2012;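 active = mean lysis activity across replicates of at least 80%, whatever share of replicates individually reach that level; inactive = mean lysis activity below 80%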
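Signal: Adenylate kinase release luminescence | Assay system: Log-phase Cryptococcus neoformans yeast cells | Input: Cells at 5 × 10^6 per mL | Buffer or medium: Fresh YPD growth medium | Compound: Single dose | Schedule: Static 4 h at 37 °C with compound, 1 h detection | Controls: Clomiphene | Read-out: Luminescence rise reflecting yeast cell lysis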
FGF22 binding – binders of human FGF22 protein, primary screen, FGF22 synaptogenesis inhibitor project, biophysical, thermal shift, single point; recombinant FGF22 thermal shift, SYPRO orange fluorescence; percent of sucrose octasulfate shift, DMSO zero; activity (Tm shift, normalised), % at 9.99 µM; actives 1.5% (n = 340,000);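 active = mean Tm shift, scaled 0 neutral to 100 positive control, at about 1.3% or above, every replicate too, limit read from the data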
Env fusion inh – inhibitors of HIV-1 Env-driven cell-cell fusion, primary screen, HeLa-JRFL effector, CEM21 target cells, luciferase; inhibition, % at 12.3 µM; actives 1.1% (n = 360,000);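 active = mean replicate inhibition score of at least 50 and every replicate individually at or above 50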;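 note: 0% = plate neutral controls and 100% = maraviroc near 300 nM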
ERAP1 inh – human ERAP1 aminopeptidase inhibitors, primary screen, biochemical, single point, plate reader. actives 0.15% (n = 340,000). AID 652197, 2013. Endoplasmic reticulum aminopeptidase 1 (Homo sapiens), Q9NZ08. recombinant ERAP1, Leu-AMC fluorescence, 60 min. inhibition, % at 10.7 µM;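 active = mean replicate inhibition of at least 30%, or all replicates individually reaching that 30% level; inactive = mean below 30% and not every replicate reaching it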;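 note: 0% = neutral control wells and 100% = L-leucinethiol positive control wells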
rRNA inh HTS – reduced GFP signal of wild-type E. coli, primary screen, bacterial rRNA inhibitor project, GFP/RFP fluorescence, OD600, single point | E. coli WT GFP vs humanized-ribosome RFP mutants, 24 h; stronger effect = lower value; DMSO median 0, no signal -100 | GFP signal change (wild-type ribosome), % (concentration not given with the values) | actives 1.6% (n = 350,000) | AID 720706, 2013;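 active = significant combined selectivity score with lowered wild-type GFP, culture density cut under 30%, mutant RFP and density less affected; inactive = any of these conditions unmet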
PGC1a acetyl inh – inhibitors of PGC1a acetylation signal, primary screen, cell-based, U2OS, AlphaScreen, inhibitor mode; inhibition, % at 15.6 µM; AlphaScreen anti-acetyl-lysine; with virally co-expressed GCN5 acetyltransferase; actives 0.17% (n = 350,000);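 active = every replicate shows inhibition of at least 40%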;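 note: 0% = neutral control wells and 100% = positive control wells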
The depositor's hits bear a star; ? = inconclusive; . = not tested or not shown; [ ] = remark or other dose.

SMILES | Cneo AK release | FGF22 binding | Env fusion inh | ERAP1 inh | rRNA inh HTS | PGC1a acetyl inh
CC(C)CNC(=O)c1ccc(C2SCC(=O)N2Cc2ccccc2)cc1 (stereo not given) | . | 1 | -5 | 2 | 3 | -14
COc1ccc(C(=O)NCc2nnc(SCC(=O)NC3CCCCC3)n2C)cc1 | -2 | 0 | -9 | 30* | 3 | .
CC1CN(Cc2nc3c(c(=O)[nH]c(=O)n3C)n2CC(N)=O)CC(C)O1 (stereo not given) | 2 | 0 | -11 | -2 | 17 | -6
COCCNCC(=O)Nc1ccc(C)c(S(=O)(=O)N2CCCCC2)c1 | 0 | 0 | -9 | 2 | 3 | .
CN1CC(=O)N(CC(=O)N2N=C(c3ccc(Cl)cc3)CC2c2ccco2)C1=O (stereo not given) | -1 | 0 | 6 | -4 | 10 | .
Cc1cc2c(SCC(=O)Nc3ccccc3O)ncnc2s1 | -1 | 0 | . | 1 | -3 | 1
O=S(=O)(Nc1ccc2nc(N3CCOCC3)sc2c1)c1ccc(Cl)cc1 | 9 | 0 | -6 | -1 | -46 | -8
CCCCCCC1CC(=O)NC(=S)N1 (stereo not given) | . | 0 | 12 | 0 | 7 | 63*
CC(C)C[C@@H](CN1CCC[C@H]1CN1C(=O)C(=O)NC[C@@H]1Cc1ccc(O)cc1)N1C[C@H](Cc2ccccc2)N(CCc2ccccc2)C(=O)C1=O | . | 0 | -157 | 1 | -14 | .
O=C(CSc1nnnn1C1CC1)Nc1cc(S(=O)(=O)N2CCCC2)ccc1Cl | -2 | 43* | 5 | -3 | 1 | -17
COCC(=O)N1[C@H](CO)[C@H](c2ccccc2)C12CN(C(=O)c1ccc(F)cc1)C2 | . | 0 | . | 1 | 2 | -3
c1cc(CNCC2CCCO2)ccn1 (stereo not given) | . | 43* | 15 | -2 | . | .
Cc1noc(C)c1S(=O)(=O)Nc1ccc2c(c1)CC(=O)N([C@H](C)CO)C[C@H](C)[C@H](CN(C)S(=O)(=O)c1cccs1)O2 | 115* | 0 | 45[16.7 µM] | 2 | 1 | -1
CCCCCCN1C[C@@H](n2cc(C3CC3)nn2)[C@H](O)C[C@@H]1c1ccccc1 | 0 | 0 | 2 | 6 | 1 | 13
COc1cccc(N2C(=O)C3C(C2=O)C3(c2ccccc2)c2ccccc2)c1 (stereo not given) | 1 | 0 | 8 | 2 | -33* | .
O=C(Nc1ccc(F)cc1F)Nc1sccc1-c1nc2ccccc2s1 | . | 0 | -6 | 1 | -22* | -1
O=C(Nc1cccc(S(=O)(=O)N2CCCCC2)c1)C1CC(=O)N(Cc2ccccc2)C1 (stereo not given) | 0 | 0 | 14 | -7 | -24* | -12
COc1ccc(NC(=O)c2ccc(-c3ccc(OC)cc3)s2)cc1 | . | 43* | 17 | -1 | 14 | .
CCN(CC)C(=O)c1[nH]cnc1C(=O)Nc1cccc(C)c1 | 1 | 0 | -8 | 2 | -3 | 6
CCOc1ccccc1N(CC(=O)NCCc1ccccc1)C(=O)CCC(=O)Nc1ccccn1 | 0 | 0 | -8 | -5 | -6 | 0
C/C(=N/NC(=O)OC(C)(C)C)c1ccco1 | . | 44* | 1 | -2 | 12 | .
O=C1NC(Cc2ccc(O)cc2)c2nc3ccc(Br)cc3c(=O)n2-c2ncccc21 (stereo not given) | . | 0 | 3 | 1 | -21* | 0
CC1(C)Cc2ccccc2C(=NCC(=O)O)N1 | . | 43* | -1 | -1 | 4 | 5
O=C(NCCNc1ccc([N+](=O)[O-])cc1C(F)(F)F)c1ccccc1F | -1 | . | . | . | . | -2
CC[C@@]1(O)C(=O)OCc2c1cc1n(c2=O)Cc2cc3c(N)cccc3nc2-1 | -1 | 0 | 68* | 0 | 1 | .
SMILES | Cneo AK release | FGF22 binding | Env fusion inh | ERAP1 inh | rRNA inh HTS | PGC1a acetyl inh
COc1ccc(CCn2nnc3ccccc3c2=O)cc1OC | 0 | 43* | -52 | -1 | 4 | .
C[C@@H]1CN([C@@H](C)CO)C(=O)c2cccc(NS(=O)(=O)c3ccc(F)cc3)c2O[C@@H]1CN(C)S(=O)(=O)c1ccc(F)cc1 | -1 | 0 | 13[16.7 µM] | 3 | -4 | -2
CN(C)C(/C=C/Nc1ccc(Br)cc1)=C(C#N)C#N | . | 43* | -10 | -2 | 4 | 3
Cc1c(S(=O)(=O)N2CCCC(C)C2)c(=O)n(C)c(=O)n1C (stereo not given) | . | 0 | 0 | -1 | 4 | .
Cn1c(=O)n(C)c2cc([N+](=O)[O-])c(N3CCN(C(=O)c4ccccc4Cl)CC3)cc21 | 0 | . | 90* | . | . | -4
Cc1nnc(SCCOc2ccccc2)s1 | . | 44* | -14 | -9 | 11 | 6
O=C(NCc1cccnc1)C1CCN(C(=O)c2ccc(Cl)cc2Cl)CC1 | . | . | -38 | . | . | .
CC1=C(C(=O)OCc2ccc3c(c2)OCO3)C(c2ccc(Cl)cc2)NC(=O)N1 (stereo not given) | 0 | 0 | . | -3 | -19 | ?
CCCCCCCCCCOC(=O)Cn1c(COc2ccccc2OC)[n+](C)c2ccccc21 | 5 | -1 | 86* | . | -55 | .
Cn1c(CCNC(=O)c2ccco2)nc2cc(NC(=O)c3ccccc3)ccc21 | 13 | 0 | -17 | -1 | 4 | 7
Nc1ncc(-c2ccc([N+](=O)[O-])cc2)cn1 | 2 | 0 | . | 3 | 2 | .
Cn1c2ccccc2c2ccc3c(c21)C(=O)C=CC3=O | . | 0 | -43 | 2 | -25* | -2
COc1ccc(Cl)cc1NC(=S)N(Cc1cccnc1)Cc1ccco1 | . | 0 | -3 | 2 | -24* | 7
CC(C)(COC(=O)C(c1ccccc1)c1ccccc1)CN1CCOCC1 | . | 0 | 80* | 8 | -4 | -8

Screening results (PubChem BioAssay)
